species: Mus musculus; assay: Hypoglycemic activity causing more than a 20% blood glucose decrease in fasting mice; assay type: functional; settings: not given
Procedure, shortened: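 Male ICR-CD1 mice, 5 weeks old, 18 h fasted, groups of five. Oral dosing as a suspension in 0.5% (carboxymethyl)cellulose–0.14 M NaCl, 1 mL/kg; vehicle control run in parallel. Carotid blood taken at 1 h; glucose by glucose-oxidase-peroxidase. Student's t test (p < 0.05). Value is the lowest dose giving >20% glucose decrease.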

Row | Structure (SMILES) | Minimum effective hypoglycemic dose [mg/kg]
1 | CC(C)[C@H]1CC[C@H](C(=O)N[C@@H](Cc2ccccc2)C(=O)OCc2ccccc2)CC1 | 25
2 | CC[C@H]1CC[C@H](C(=O)N[C@H](Cc2ccccc2)C(=O)O)CC1 | 25
3 | C[C@H]1CC[C@H](C(=O)N[C@H](Cc2ccccc2)C(=O)O)CC1 | 25
4 | CC(C)(C)[C@H]1CC[C@H](C(=O)N[C@H](Cc2ccccc2)C(=O)O)CC1 | 6.3
5 | CCC[C@H]1CC[C@H](C(=O)N[C@H](Cc2ccccc2)C(=O)O)CC1 | 25
6 | CCCC[C@H]1CC[C@H](C(=O)N[C@H](Cc2ccccc2)C(=O)O)CC1 | 25
7 | C=C(C)[C@@H]1CC=C(C(=O)N[C@H](Cc2ccccc2)C(=O)O)CC1 | 25
8 | O=C(N[C@H](Cc1ccccc1)C(=O)O)C1CCCCC1 | 100
9 | O=C(N[C@H](Cc1ccccc1)C(=O)O)C1CCCC1 | 50
10 | CC(C)c1ccc(C(=O)N[C@H](Cc2ccccc2)C(=O)O)cc1 | 25
11 | COC(=O)[C@H](Cc1ccccc1)NC(=O)[C@H]1CC[C@H](C(C)C)CC1 | 3.1
12 | CC(C)N(C(=O)[C@H](Cc1ccccc1)NC(=O)[C@H]1CC[C@H](C(C)C)CC1)C(C)C | 100
13 | CC(C)[C@H]1CC[C@H](C(=O)N[C@@H](Cc2ccccc2)C(=O)O)CC1 [(S)-NATEGLINIDE] | 100
14 | CC(C)[C@H]1CC[C@H](C(=O)N[C@H](Cc2ccccc2)C(=O)O)CC1 [NATEGLINIDE] | 1.6
15 | CCCCNC(=O)NS(=O)(=O)c1ccc(C)cc1 [TOLBUTAMIDE] | 25

system: Mus musculus; assay: Percent decrease in blood glucose level, after peroral administration of 100 mg/kg of compound in mice; Inactive; assay type: functional; settings: route oral

Row | Structure (SMILES) | Hypoglycemic activity [%]
16 | CC(C)[C@H]1CC[C@@H](C(=O)N[C@H](Cc2ccccc2)C(=O)O)CC1 | <20
17 | O=C(N[C@H](Cc1ccccc1)C(=O)O)C1CCCCCC1 | <20
18 | CC(C)[C@H]1CC[C@H](C(=O)NCCc2ccccc2)CC1 | <20
19 | O=C(O)[C@@H](Cc1ccccc1)NC(=O)[C@H]1CC[C@H](c2ccccc2)CC1 | <20
20 | CCCCC[C@H]1CC[C@H](C(=O)N[C@H](Cc2ccccc2)C(=O)O)CC1 | <20
21 | CC(C)[C@H]1CC[C@H](C(=O)N[C@@H](Cc2ccccc2)C(N)=O)CC1 | <20
22 | O=C(N[C@H](Cc1ccccc1)C(=O)O)C1CC2CCC1C2 (stereo partly drawn) | <20
23 | O=C(N[C@H](Cc1ccccc1)C(=O)O)C1CCc2ccccc2C1 (stereo partly drawn) | <20

Source: ChEMBL document CHEMBL1124511, “N-(cyclohexylcarbonyl)-D-phenylalanines and related compounds. A new class of oral hypoglycemic agents. 2” (1989)
